Experimental data as given in ChEMBL document CHEMBL2046311, “Design, synthesis, and molecular hybrids of caudatin and cinnamic acids as novel anti-hepatitis B virus agents” (Eur J Med Chem, 2012).

Columns and labels:
[1] = Selectivity index, ratio of CC50 for human HepG2(2.2.15) cells to IC50 for Hepatitis B virus infected in human HepG2(2.2.15) cells assessed as inhibition of viral DNA replication; type: functional
Outline: (§1)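 SI calculated as CC50 (MTT, HepG 2.2.15) divided by IC50 for the named read-out (HBV DNA by real-time PCR, or HBeAg or HBsAg secretion by ELISA), in the same cell line.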

[2] = Cytotoxicity against human HepG2(2.2.15) cells by modified-MTT assay; type: cell-based
Outline: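 HepG 2.2.15 cells in RPMI-1640 with 10% fetal calf serum at 37 °C, 5% CO2. Compounds in DMSO, final DMSO below 2.5 μL/mL. Viability read by modified MTT method. CC50 is the mean of at least two experiments.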

[3] = Selectivity index, ratio of CC50 for human HepG2(2.2.15) cells to IC50 for Hepatitis B virus infected in human HepG2(2.2.15) cells assessed as inhibition of viral surface antigen secretion; type: functional; outline: as §1
[4] = Selectivity index, ratio of CC50 for human HepG2(2.2.15) cells to IC50 for Hepatitis B virus infected in human HepG2(2.2.15) cells assessed as inhibition of viral e antigen secretion; type: functional; outline: as §1
Hepatitis B virus [5] = assay: Antiviral activity against Hepatitis B virus infected in human HepG2(2.2.15) cells assessed as inhibition of viral surface antigen secretion by ELISA; type: functional, organism-based
Outline: (§2)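 HepG 2.2.15 cells in RPMI-1640 with 10% fetal calf serum at 37 °C, 5% CO2. Compounds dissolved in DMSO, culture DMSO below 2.5 μL/mL. Secreted HBeAg and HBsAg measured by ELISA. IC50 values are means of at least two experiments.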

Hepatitis B virus [6] = assay: Antiviral activity against Hepatitis B virus infected in human HepG2(2.2.15) cells assessed as inhibition of viral DNA replication by PCR analysis; type: functional, organism-based
Outline: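 HepG 2.2.15 cells grown in RPMI-1640 with 10% fetal calf serum, […] and penicillin/streptomycin at 37 °C, 5% CO2. Compounds added in DMSO, kept below 2.5 μL/mL. HBV DNA quantified by SYBR Green real-time PCR with HBV-specific primers spanning 541–591 bp. IC50 values are means of at least two experiments.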

Hepatitis B virus [7] = assay: Antiviral activity against Hepatitis B virus infected in human HepG2(2.2.15) cells assessed as inhibition of viral e antigen secretion by ELISA; type: functional, organism-based; outline: as §2

Structure (SMILES)	Ratio CC50/IC50 [1]	CC50 [2]	Ratio CC50/IC50 [3]	Ratio CC50/IC50 [4]	IC50 (Hepatitis B virus [5])	IC50 (Hepatitis B virus [6])	IC50 (Hepatitis B virus [7])
CC(=O)[C@]1(O)CC[C@@]2(O)[C@]1(C)[C@H](OC(=O)/C=C(\C)C(C)C)C[C@@H]1[C@@]3(C)CC[C@H](OC(=O)/C=C/c4ccc(F)c(F)c4)CC3=CC[C@]12O	>277	> 1290 µM	>82.7	>18.7	15.6 µM	4.66 µM	69.2 µM
CCOc1cccc(/C=C/C(=O)O[C@H]2CC[C@@]3(C)C(=CC[C@]4(O)[C@@H]3C[C@@H](OC(=O)/C=C(\C)C(C)C)[C@@]3(C)[C@]4(O)CC[C@@]3(O)C(C)=O)C2)c1	>230.1	> 2140 µM	>85.9	>15.2	24.9 µM	9.3 µM	141 µM
CC(=O)[C@]1(O)CC[C@@]2(O)[C@]1(C)[C@H](OC(=O)/C=C(\C)C(C)C)C[C@@H]1[C@@]3(C)CC[C@H](OC(=O)/C=C/c4cccc([N+](=O)[O-])c4)CC3=CC[C@]12O	>28.1	> 1590 µM	>31.7	>7.7	50.3 µM	56.7 µM	207 µM
COc1cc(/C=C/C(=O)O[C@H]2CC[C@@]3(C)C(=CC[C@]4(O)[C@@H]3C[C@@H](OC(=O)/C=C(\C)C(C)C)[C@@]3(C)[C@]4(O)CC[C@@]3(O)C(C)=O)C2)cc(OC)c1	>87.4	> 1020 µM	>34.6	>2.7	29.6 µM	11.7 µM	380 µM
CC(=O)[C@]1(O)CC[C@@]2(O)[C@]1(C)[C@H](OC(=O)/C=C(\C)C(C)C)C[C@@H]1[C@@]3(C)CC[C@H](OC(=O)/C=C/c4cccc(C)c4)CC3=CC[C@]12O	>192.6	> 1390 µM	>54.7	>10.5	25.4 µM	7.22 µM	132 µM
CC(=O)[C@]1(O)CC[C@@]2(O)[C@]1(C)[C@H](OC(=O)/C=C(\C)C(C)C)C[C@@H]1[C@@]3(C)CC[C@H](OC(=O)/C=C/c4ccc(Cl)cc4Cl)CC3=CC[C@]12O	>130.3	> 1890 µM	>8.8	>1.6	216 µM	14.5 µM	1180 µM
CC(=O)[C@]1(O)CC[C@@]2(O)[C@]1(C)[C@H](OC(=O)/C=C(\C)C(C)C)C[C@@H]1[C@@]3(C)CC[C@H](OC(=O)/C=C/c4ccc(Br)cc4)CC3=CC[C@]12O	>80.6	> 1290 µM	>35.5	>2.7	36.4 µM	16 µM	485 µM
CC(=O)[C@]1(O)CC[C@@]2(O)[C@]1(C)[C@H](OC(=O)/C=C(\C)C(C)C)C[C@@H]1[C@@]3(C)CC[C@H](OC(=O)/C=C/c4ccccc4C)CC3=CC[C@]12O	190.4	1370 µM	16.9	6	81.1 µM	7.2 µM	230 µM
CC(=O)[C@]1(O)CC[C@@]2(O)[C@]1(C)[C@H](OC(=O)/C=C(\C)C(C)C)C[C@@H]1[C@@]3(C)CC[C@H](OC(=O)/C=C/c4cccc(Br)c4)CC3=CC[C@]12O	97	429 µM	29.9	34.4	14.4 µM	4.42 µM	12.5 µM
CC(=O)[C@]1(O)CC[C@@]2(O)[C@]1(C)[C@H](OC(=O)/C=C(\C)C(C)C)C[C@@H]1[C@@]3(C)CC[C@H](OC(=O)/C=C/c4cccc(F)c4F)CC3=CC[C@]12O	>41.2	118 µM	9	7.2	13.2 µM	2.86 µM	16.4 µM
COc1ccc(/C=C/C(=O)O[C@H]2CC[C@@]3(C)C(=CC[C@]4(O)[C@@H]3C[C@@H](OC(=O)/C=C(\C)C(C)C)[C@@]3(C)[C@]4(O)CC[C@@]3(O)C(C)=O)C2)c(OC)c1OC	>73.5	> 1550 µM	>125	>55.3	12.4 µM	21.1 µM	28 µM
CC(=O)[C@]1(O)CC[C@@]2(O)[C@]1(C)[C@H](OC(=O)/C=C(\C)C(C)C)C[C@@H]1[C@@]3(C)CC[C@H](OC(=O)/C=C/c4ccc(F)cc4)CC3=CC[C@]12O	>123.9	> 1290 µM	>28.3	>32.6	45.6 µM	10.4 µM	39.5 µM
CC(=O)[C@]1(O)CC[C@@]2(O)[C@]1(C)[C@H](OC(=O)/C=C(\C)C(C)C)C[C@@H]1[C@@]3(C)CC[C@H](OC(=O)/C=C/c4ccc(F)c(C(F)(F)F)c4)CC3=CC[C@]12O	>149.2	> 1330 µM	>18.6	>1.7	71.6 µM	8.93 µM	798 µM
CC(=O)[C@]1(O)CC[C@@]2(O)[C@]1(C)[C@H](OC(=O)/C=C(\C)C(C)C)C[C@@H]1[C@@]3(C)CC[C@H](OC(=O)/C=C/c4ccc(F)c(F)c4F)CC3=CC[C@]12O	140.2	397 µM	>71.1	28.3	< 5.58 µM	2.83 µM	14 µM
CC(=O)[C@]1(O)CC[C@@]2(O)[C@]1(C)[C@H](OC(=O)/C=C(\C)C(C)C)C[C@@H]1[C@@]3(C)CC[C@H](OC(=O)/C=C/c4cccc(Cl)c4)CC3=CC[C@]12O	>103.6	> 1320 µM	>70.1	>3.7	18.8 µM	12.7 µM	359 µM
CC(=O)[C@]1(O)CC[C@@]2(O)[C@]1(C)[C@H](OC(=O)/C=C(\C)C(C)C)C[C@@H]1[C@@]3(C)CC[C@H](OC(=O)/C=C/c4ccccc4F)CC3=CC[C@]12O	68.1	523 µM	7.3	24.2	72 µM	7.68 µM	21.6 µM
CC(=O)[C@]1(O)CC[C@@]2(O)[C@]1(C)[C@H](OC(=O)/C=C(\C)C(C)C)C[C@@H]1[C@@]3(C)CC[C@H](OC(=O)/C=C/c4cccc(F)c4)CC3=CC[C@]12O	>224	> 1060 µM	>126.7	>84.7	8.4 µM	4.75 µM	12.6 µM
COc1ccccc1/C=C/C(=O)O[C@H]1CC[C@@]2(C)C(=CC[C@]3(O)[C@@H]2C[C@@H](OC(=O)/C=C(\C)C(C)C)[C@@]2(C)[C@]3(O)CC[C@@]2(O)C(C)=O)C1	>324.1	> 2370 µM	>36.9	>3.1	64 µM	7.3 µM	753 µM
CC(=O)[C@]1(O)CC[C@@]2(O)[C@]1(C)[C@H](OC(=O)/C=C(\C)C(C)C)C[C@@H]1[C@@]3(C)CC[C@H](OC(=O)/C=C/c4ccccc4C(F)(F)F)CC3=CC[C@]12O	352.9	1760 µM	37.6	<1.4	46.9 µM	5 µM	> 1280 µM
CCOc1ccccc1/C=C/C(=O)O[C@H]1CC[C@@]2(C)C(=CC[C@]3(O)[C@@H]2C[C@@H](OC(=O)/C=C(\C)C(C)C)[C@@]2(C)[C@]3(O)CC[C@@]2(O)C(C)=O)C1	>143.8	> 1730 µM	>42.6	>4.3	40.6 µM	12 µM	404 µM
CC(=O)[C@]1(O)CC[C@@]2(O)[C@]1(C)[C@H](OC(=O)/C=C(\C)C(C)C)C[C@@H]1[C@@]3(C)CC[C@H](OC(=O)/C=C/c4ccc(Cl)c(Cl)c4)CC3=CC[C@]12O	>101.2	> 1420 µM	>12.7	>1.5	112 µM	14.1 µM	949 µM
CC(=O)[C@]1(O)CC[C@@]2(O)[C@]1(C)[C@H](OC(=O)/C=C(\C)C(C)C)C[C@@H]1[C@@]3(C)CC[C@H](OC(=O)/C=C/c4ccc(C=O)cc4)CC3=CC[C@]12O	6.3	40.2 µM	1.7	2.1	23.5 µM	6.34 µM	19.2 µM
